Measured values from ChEMBL document CHEMBL1143606, “3-Aminopyrazole inhibitors of CDK2/cyclin A as antitumor agents. 2. Lead optimization” (J Med Chem, 2005).
Converted amounts (≈) assume the structure as drawn. “And” between values parts separate entries of the source, which are not always exact repeats. Equal values may be shown once.

What was measured:
[1] = rat, plasma
physchem [2] = settings: aqueous buffer, pH 7
A2780 [3] = assay: Inhibitory concentration towards human ovarian carcinoma cell line A2780; assay type: functional, cell-based
[4] = molecular target: Cyclin-dependent kinase 2/cyclin A (Homo sapiens, UniProt P24941); assay: Inhibition of cyclin dependent kinase 2-cyclin A; assay type: protein-complex assay
HT-29 [5] = assay: Percent of BrdU incorporation in HT-29 cells at 1 uM concentration of compound; assay type: functional
HT-29 [6] = assay: Percent of BrdU incorporation in HT-29 cells at 3 uM concentration of compound; assay type: functional
[7] = Inhibition of glycogen synthase kinase-3 beta (n=13)
How it was run: (§1)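 IC50 from at least two independent experiments; value is the mean of IC50s obtained by nonlinear least-squares regression fitting. Coefficient of variation of the mean 10% to 24%. GSK-3β belonged to a panel of 30 serine-threonine and tyrosine kinases.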

[8] = molecular target: T1, Cyclin-dependent kinase 1/cyclin B (Homo sapiens, UniProt P06493); assay: Inhibition of cyclin dependent kinase 1-cyclin B (n=6); assay type: protein-complex assay
How it was run: as §1

[9] = molecular target: T2, Cyclin-dependent kinase 2/cyclin E (Homo sapiens, UniProt P24941); assay: Inhibition of cyclin dependent kinase 2-cyclin E (n=6); assay type: protein-complex assay
How it was run: as §1

[10] = molecular target: T3, Cyclin-dependent kinase 4/cyclin D1 (Homo sapiens, UniProt P11802); assay: Inhibition of cyclin-dependent kinase 4-cyclin D1 (n=4); assay type: protein-complex assay
How it was run: as §1

HT-29 [11] = assay: Inhibitory concentration towards human colon cancer HT-29 cell line; assay type: functional, cell-based
HCT-116 = assay: Inhibitory concentration towards HCT 116 human colon cancer cell line; assay type: functional, cell-based
A2780 [12] = assay: Inhibitory concentration towards Human ovarian carcinoma cell line A2780; assay type: functional, cell-based
A2780 [13] = assay: Percent inhibition tumor growth of Human ovarian cancer cell A2780 in mice when administered 7.5 mg/kg twice a day for 20 days; assay type: functional; settings: Mus musculus, A2780, 480 h
How it was run: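 A2780 tumor kept by sc passage of 20-30 mg brei in athymic mice. Fragments implanted sc in left flank of nude mice, 10 mice/group. Dosing began at measurable tumors (mean 0.13 g, day 8). Dosed orally in 50% PEG 400/glucosate. Body weight followed. Data from a single experiment.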

HT-29 [14] = assay: Percent of BrdU incorporation in Brdu positive HT-29 cells at 1 uM concentration of compound; assay type: functional, Homo sapiens
HT-29 [15] = assay: Percent of BrdU incorporation in Brdu positive HT-29 cells at 3 uM concentration of compound; assay type: functional, Homo sapiens
[16] = molecular target: T1, Cyclin-dependent kinase 1/cyclin B; assay: Inhibition of cyclin dependent kinase 1-cyclin B (n=4); assay type: protein-complex assay
How it was run: as §1

[17] = molecular target: T2, Cyclin-dependent kinase 2/cyclin E; assay: Inhibition of cyclin dependent kinase 2-cyclin E (n=4); assay type: protein-complex assay
How it was run: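 Kinase inhibition assay run by a previously reported method. IC50 is the mean of values from nonlinear least-squares regression fits, with at least two independent experiments per compound. Coefficient of variation of the mean was 10% to 24%.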

[18] = Inhibition of glycogen synthase kinase-3 beta (n=6)
How it was run: as §1

[19] = molecular target: T3, Cyclin-dependent kinase 4/cyclin D1; assay: Inhibition of cyclin-dependent kinase 4-cyclin D1 (n=2); assay type: protein-complex assay
How it was run: as §1

[20] = molecular target: Cyclin-dependent kinase 5/CDK5 activator 1 (Homo sapiens, UniProt Q00535); assay: Inhibition of cyclin-dependent kinase 5 p25 alpha (n=4); assay type: protein-complex assay
How it was run: as §1

[21] = Half-life of compound in plasma of CD-1 mice upon o.s. dose; assay type: ADME, cell-free; settings: CD-1, mouse, po
How it was run: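 Mice dosed orally at 10 mg/kg in PEG 400/glucosate vehicle (preliminary PK, with iv and oral legs); plasma terminal half-life determined.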

[22] = mouse, in vivo
[23] = mouse, in vivo; remark: listed apart in the source
[24] = mouse, in vivo, iv
physchem [25] = settings: aqueous buffer

T3 sequence (P11802 whole entry): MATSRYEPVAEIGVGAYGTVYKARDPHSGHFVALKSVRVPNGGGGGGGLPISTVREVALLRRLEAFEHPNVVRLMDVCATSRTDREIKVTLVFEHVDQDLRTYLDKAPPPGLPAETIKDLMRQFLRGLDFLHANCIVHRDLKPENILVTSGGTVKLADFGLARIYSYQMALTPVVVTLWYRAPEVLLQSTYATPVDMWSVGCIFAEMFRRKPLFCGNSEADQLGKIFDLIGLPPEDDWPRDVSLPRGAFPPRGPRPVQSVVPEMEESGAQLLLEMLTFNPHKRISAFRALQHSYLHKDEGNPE
T3 sequence (P24385 whole entry, further chain): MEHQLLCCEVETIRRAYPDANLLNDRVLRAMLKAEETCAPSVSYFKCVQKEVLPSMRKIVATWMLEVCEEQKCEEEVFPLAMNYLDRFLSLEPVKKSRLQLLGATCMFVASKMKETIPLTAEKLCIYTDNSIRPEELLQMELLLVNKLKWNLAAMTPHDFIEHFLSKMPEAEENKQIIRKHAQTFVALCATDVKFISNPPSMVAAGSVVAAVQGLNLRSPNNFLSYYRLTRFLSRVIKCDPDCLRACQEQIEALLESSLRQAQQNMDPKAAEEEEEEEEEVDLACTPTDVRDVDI
Chain of Cyclin-dependent kinase 5/CDK5 activator 1 (Q00535 whole entry): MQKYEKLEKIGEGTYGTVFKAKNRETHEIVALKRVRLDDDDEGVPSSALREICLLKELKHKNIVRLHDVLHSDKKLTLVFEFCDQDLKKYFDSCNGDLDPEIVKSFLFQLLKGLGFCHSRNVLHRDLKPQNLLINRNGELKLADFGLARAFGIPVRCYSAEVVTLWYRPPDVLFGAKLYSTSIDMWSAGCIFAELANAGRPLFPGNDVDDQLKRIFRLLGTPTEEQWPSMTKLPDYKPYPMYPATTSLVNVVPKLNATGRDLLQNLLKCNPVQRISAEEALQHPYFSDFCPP
Chain of Cyclin-dependent kinase 5/CDK5 activator 1 (Q15078 whole entry, further chain): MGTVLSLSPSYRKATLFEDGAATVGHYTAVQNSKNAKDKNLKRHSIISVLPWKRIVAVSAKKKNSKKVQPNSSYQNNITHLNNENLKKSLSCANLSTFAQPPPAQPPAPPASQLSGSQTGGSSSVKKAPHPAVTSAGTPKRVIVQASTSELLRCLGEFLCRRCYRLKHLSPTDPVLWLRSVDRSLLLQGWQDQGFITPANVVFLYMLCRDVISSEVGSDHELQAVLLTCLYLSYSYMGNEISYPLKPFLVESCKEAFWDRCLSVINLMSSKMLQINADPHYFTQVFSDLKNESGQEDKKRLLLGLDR

SMILES | Binding [1] | solubility (physchem [2]) [µM] | IC50 (A2780 [3]) [nM] | IC50 [4] [nM] | other results
O=C(Cc1ccc2ccccc2c1)Nc1cc(C2CC2)n[nH]1 | 99% | 22 (≈ 6.41 µg/mL) |  |  | 
C[C@@H](C(=O)Nc1cc(C2CC2)[nH]n1)c1ccc(N2CCNC2=O)cc1 | 74% | 220 (≈ 74.7 µg/mL) | 13200 | 455 | 
COC(C(=O)Nc1cc(C2CC2)[nH]n1)c1ccccc1 (configuration not stated) |  |  |  | 5000 | 
CO[C@H](C(=O)Nc1cc(C2CC2)n[nH]1)c1ccccc1 |  |  |  | 2000 | 
O=C(Nc1cc(C2CC2)n[nH]1)C(=O)c1ccccc1 |  |  |  | 2600 | 
CC(C(=O)Nc1cc(C2CC2)[nH]n1)c1ccc(N2CCCC2)cc1 (configuration not stated) | 96% | 3 (≈ 0.973 µg/mL) | 370 |  | 
C[C@H](C(=O)Nc1cc(C2CC2)[nH]n1)c1ccc(N2Cc3ccccc3C2=O)cc1 |  | 5 (≈ 1.93 µg/mL) | 1020 | 2 | 
C[C@H](C(=O)Nc1cc(C2CC2)[nH]n1)c1ccc(N2CCCC2=O)cc1 |  |  | 800 | 37 | Brdu positive (HT-29 [5]): 25%; Brdu positive (HT-29 [6]): 4%; IC50 [7]: 732 nM; IC50 [8]: 208 nM; IC50 [9]: 55 nM; IC50 [10]: > 10000 nM; IC50 (HT-29 [11]): 639 nM; IC50 (HCT-116): 1350 nM; IC50 (A2780 [12]): 744 nM; inhibition in vivo at 7.5 mg/kg (A2780 [13]): 73%
O=C(Nc1cc(C2CC2)[nH]n1)C(F)c1ccccc1 (configuration not stated) |  |  |  | 99 | 
C[C@H](C(=O)Nc1cc(C2CC2)[nH]n1)c1ccc(N2CCOC2=O)cc1 | 73% and 74% | 232 (≈ 79 µg/mL) | 790 | 20 | Activity (HT-29 [14]): 65%; Activity (HT-29 [15]): 0.7%; IC50 [16]: 243 nM; IC50 [17]: 37 nM; IC50 [18]: 406 nM; IC50 [19]: > 10000 nM; IC50 [20]: 57 nM; IC50 (HT-29 [11]): 751 nM; IC50 (HCT-116): 1130 nM; IC50 (A2780 [12]): 716 nM; half-life [21]: 3.1 h; Clearance [22]: 4.7 mL/min/kg; Vss [23]: 0.573 L/kg; T1/2 [24]: 2.8 min; solubility (physchem [25]): 225 µM (≈ 76.6 µg/mL)
CC(C(=O)Nc1cc(C2CC2)[nH]n1)c1ccc(N2CCCCC2=O)cc1 (configuration not stated) |  |  | > 10000 | 240 | 
CC(C(=O)Nc1cc(C2CC2)[nH]n1)c1ccc(N2CCN(Cc3ccccc3)C2=O)cc1 (configuration not stated) |  |  |  | 1450 | 
C[C@H](C(=O)Nc1cc(C2CC2)[nH]n1)c1ccc(N2CCN(C)C2=O)cc1 |  |  | 1400 | 17 | 
C[C@@H](C(=O)Nc1cc(C2CC2)[nH]n1)c1ccc(N2Cc3ccccc3C2=O)cc1 |  | 51 (≈ 19.7 µg/mL) |  | 170 | 
C[C@@H](C(=O)Nc1cc(C2CC2)[nH]n1)c1ccc(N2CCOC2=O)cc1 | 72% | 220 (≈ 74.9 µg/mL) |  | 2500 | 
CC(C(=O)Nc1cc(C2CC2)[nH]n1)c1ccc(N2CCOC2=O)cc1 (configuration not stated) | 73% | 222 (≈ 75.6 µg/mL) | 1040 | 25 | 
CC(C(=O)Nc1cc(C2CC2)[nH]n1)c1ccc(N2C(=O)CCC2c2ccccc2)cc1 (configuration not stated) | 97% | 50 (≈ 20.7 µg/mL) | 15300 | 200 | 
C[C@@H](C(=O)Nc1cc(C2CC2)[nH]n1)c1ccc(N2CCCC2=O)cc1 |  |  | 12200 | 2500 | 
CC(C(=O)Nc1cc(C2CC2)[nH]n1)c1ccc(N2CCC(C(N)=O)C2=O)cc1 (configuration not stated) | 57% | 120 (≈ 45.8 µg/mL) | 5710 | 20 | 

SMILES | Binding [1] | solubility (physchem [2]) [µM] | IC50 (A2780 [3]) [nM] | IC50 [4] [nM] | other results
C[C@H](C(=O)Nc1cc(C2CC2)[nH]n1)c1ccc(N2CCNC2=O)cc1 | 74% | > 225 | 1270 | 2 | 
O=C(Nc1cc(C2CC2)[nH]n1)C(c1ccccc1)c1ccccc1 |  |  |  | > 10000 | 
CC(C(=O)Nc1cc(C2CC2)[nH]n1)c1ccc(N2CCNC2=O)cc1 (configuration not stated) | 74% | 224 (≈ 76 µg/mL) | 2250 | 12 | 
CC(C(=O)Nc1cc(C2CC2)[nH]n1)c1ccc(-n2cc[nH]c2=O)cc1 (configuration not stated) | 74% | 233 (≈ 78.6 µg/mL) | 6980 | 11 | 
N[C@H](C(=O)Nc1cc(C2CC2)[nH]n1)c1ccccc1 |  |  |  | 960 | 
CC(C(=O)Nc1cc(C2CC2)[nH]n1)c1ccc(N2CC(=O)NC2=O)cc1 (configuration not stated) | 67% | 201 (≈ 71 µg/mL) | 4540 | 17 | 
CC(C(=O)Nc1cc(C2CC2)[nH]n1)c1ccccc1 (configuration not stated) |  |  |  | 169 | 
CC(C(=O)Nc1cc(C2CC2)[nH]n1)c1ccc(N2C(=O)CCC2C)cc1 (configuration not stated) | 67% | 222 (≈ 78.2 µg/mL) | 6400 | 150 | 
CC(C(=O)Nc1cc(C2CC2)[nH]n1)c1ccc(N2CCCC2=O)cc1 (configuration not stated) |  |  | 630 | 169 | 
CC(C(=O)Nc1cc(C2CC2)[nH]n1)c1ccc(N2CCN(C)C2=O)cc1 (configuration not stated) |  |  | 1680 | 29 | 
C[C@H](C(=O)Nc1cc(C2CC2)[nH]n1)c1ccc(N2CCCC2)cc1 | 98% | 24 (≈ 7.79 µg/mL) | 220 |  | 
C[C@@H](C(=O)Nc1cc(C2CC2)[nH]n1)c1ccc(N2CCN(C)C2=O)cc1 |  |  |  | 8500 | 
C[C@@H](C(=O)Nc1cc(C2CC2)[nH]n1)c1ccccc1 |  |  |  | 6000 | 
CC(C(=O)Nc1cc(C2CC2)[nH]n1)c1ccc(N2Cc3ccccc3C2=O)cc1 (configuration not stated) |  | 12 (≈ 4.64 µg/mL) | 4750 | 13 | 
C[C@H](C(=O)Nc1cc(C2CC2)[nH]n1)c1ccccc1 |  |  |  | 84 | 
CO[C@@H](C(=O)Nc1cc(C2CC2)n[nH]1)c1ccccc1 |  |  |  | > 10000 | 
CC(C(=O)Nc1cc(C2CC2)[nH]n1)c1ccc(N2CCCS2(=O)=O)cc1 (configuration not stated) | 78% | 135 (≈ 50.6 µg/mL) | 5240 |  | 
CC(C(=O)Nc1cc(C2CC2)[nH]n1)c1ccc(-n2cn[nH]c2=O)cc1 (configuration not stated) | 58% | 109 (≈ 36.9 µg/mL) | 8390 | 73 | 
CC(C(=O)Nc1cc(C2CC2)[nH]n1)c1ccc(N2C(=O)CNC2=O)cc1 (configuration not stated) |  |  | > 10000 | 124 | 
